Laboratory results as given in ChEMBL document CHEMBL2390921, “A novel benzazepinone sodium channel blocker with oral efficacy in a rat model of neuropathic pain” (Bioorg Med Chem Lett, 2013).

What was measured:
[1] = test system: Rattus norvegicus; assay: Analgesic activity in rat spinal nerve ligation neuropathic pain model assessed as reversal of allodynia at 30 mg/kg, po measured at 24 hrs relative to control; type: functional
Method in brief: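 Rat spinal nerve ligation model. Seven days after surgery, rats received a single oral dose (3, 10 or 30 mg/kg) of test agent or vehicle. Tactile allodynia was scored at 2, 4, 8 and 24 h post-dose with calibrated von Frey filaments using an up-down paradigm. Threshold is the force giving a 50% withdrawal rate. %MPE = (post-compound − post-SNL)/(pre-SNL − post-SNL) × 100, where 100% is full reversal.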

[2] = biological target: T1, B1 bradykinin receptor (Homo sapiens) (UniProt P46663); assay: Binding affinity to BK1 receptor (unknown origin) at 25 uM relative to control
T1 sequence (whole entry): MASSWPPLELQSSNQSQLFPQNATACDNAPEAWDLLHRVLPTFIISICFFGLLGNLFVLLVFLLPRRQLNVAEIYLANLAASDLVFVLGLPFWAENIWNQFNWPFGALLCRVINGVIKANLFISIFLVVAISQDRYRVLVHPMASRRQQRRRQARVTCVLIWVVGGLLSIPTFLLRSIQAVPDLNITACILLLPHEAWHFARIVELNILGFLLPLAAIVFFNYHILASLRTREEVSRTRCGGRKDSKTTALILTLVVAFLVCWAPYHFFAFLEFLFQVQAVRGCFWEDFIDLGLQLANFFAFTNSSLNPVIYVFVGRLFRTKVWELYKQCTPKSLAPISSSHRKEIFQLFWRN

[3] = biological target: Sodium channel protein type 5 subunit alpha (Homo sapiens, UniProt Q14524); assay: Binding affinity to resting state of human NaV1.5 channel by whole-cell patch clamp assay; details: read-out: K
Chain of Sodium channel protein type 5 subunit alpha (Q14524 whole entry): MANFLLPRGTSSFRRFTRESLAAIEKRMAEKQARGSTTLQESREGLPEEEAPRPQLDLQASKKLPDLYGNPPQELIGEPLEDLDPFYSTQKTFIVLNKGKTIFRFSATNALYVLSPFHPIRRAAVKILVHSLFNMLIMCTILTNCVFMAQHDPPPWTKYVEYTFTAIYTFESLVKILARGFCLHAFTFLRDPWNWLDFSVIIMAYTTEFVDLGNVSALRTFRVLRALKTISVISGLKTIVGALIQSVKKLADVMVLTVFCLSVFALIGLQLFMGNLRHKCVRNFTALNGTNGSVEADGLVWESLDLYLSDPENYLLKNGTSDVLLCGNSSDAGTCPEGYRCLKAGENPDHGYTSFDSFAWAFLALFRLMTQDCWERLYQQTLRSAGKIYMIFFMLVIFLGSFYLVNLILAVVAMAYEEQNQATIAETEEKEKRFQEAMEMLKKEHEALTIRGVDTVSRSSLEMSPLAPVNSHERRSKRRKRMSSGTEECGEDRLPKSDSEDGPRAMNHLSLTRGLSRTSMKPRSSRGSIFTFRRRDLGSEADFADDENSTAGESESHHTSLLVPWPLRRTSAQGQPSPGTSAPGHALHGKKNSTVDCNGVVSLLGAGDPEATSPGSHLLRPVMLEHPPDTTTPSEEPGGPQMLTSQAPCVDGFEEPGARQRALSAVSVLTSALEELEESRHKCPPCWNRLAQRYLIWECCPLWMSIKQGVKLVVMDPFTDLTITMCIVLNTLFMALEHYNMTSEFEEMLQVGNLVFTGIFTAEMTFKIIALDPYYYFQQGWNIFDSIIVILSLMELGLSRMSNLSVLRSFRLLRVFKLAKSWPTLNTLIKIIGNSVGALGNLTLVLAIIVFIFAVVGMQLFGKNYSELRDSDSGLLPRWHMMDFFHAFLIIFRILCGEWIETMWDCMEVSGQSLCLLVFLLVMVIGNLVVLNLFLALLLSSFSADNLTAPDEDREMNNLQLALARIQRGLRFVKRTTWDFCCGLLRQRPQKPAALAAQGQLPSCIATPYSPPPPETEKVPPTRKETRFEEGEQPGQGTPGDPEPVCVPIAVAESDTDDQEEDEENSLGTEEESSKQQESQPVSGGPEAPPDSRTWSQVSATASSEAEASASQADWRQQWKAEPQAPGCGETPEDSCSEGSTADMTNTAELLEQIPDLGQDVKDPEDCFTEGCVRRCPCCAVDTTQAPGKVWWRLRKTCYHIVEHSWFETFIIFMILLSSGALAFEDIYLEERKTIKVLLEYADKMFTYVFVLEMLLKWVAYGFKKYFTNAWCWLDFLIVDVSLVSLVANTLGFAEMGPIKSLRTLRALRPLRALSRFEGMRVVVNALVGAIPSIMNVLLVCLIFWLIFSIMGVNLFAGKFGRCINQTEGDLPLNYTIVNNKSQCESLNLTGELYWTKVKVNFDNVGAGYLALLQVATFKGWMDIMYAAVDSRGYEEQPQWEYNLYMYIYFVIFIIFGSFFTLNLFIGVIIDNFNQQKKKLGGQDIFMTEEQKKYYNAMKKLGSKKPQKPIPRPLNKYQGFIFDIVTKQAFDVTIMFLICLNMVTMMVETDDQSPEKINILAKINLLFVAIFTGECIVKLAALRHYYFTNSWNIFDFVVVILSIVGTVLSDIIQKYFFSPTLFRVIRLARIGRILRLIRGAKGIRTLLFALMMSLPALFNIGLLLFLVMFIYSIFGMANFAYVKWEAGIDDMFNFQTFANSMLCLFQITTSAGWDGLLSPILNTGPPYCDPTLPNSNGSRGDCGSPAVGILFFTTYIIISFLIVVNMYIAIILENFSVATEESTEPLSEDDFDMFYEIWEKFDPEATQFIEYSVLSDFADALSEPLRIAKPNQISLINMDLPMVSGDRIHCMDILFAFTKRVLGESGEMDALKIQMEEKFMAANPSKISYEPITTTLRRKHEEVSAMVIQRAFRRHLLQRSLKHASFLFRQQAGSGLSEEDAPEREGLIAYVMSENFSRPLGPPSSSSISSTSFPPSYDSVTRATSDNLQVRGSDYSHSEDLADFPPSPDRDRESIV

[4] = biological target: Sodium channel protein type 9 subunit alpha (Homo sapiens, UniProt Q15858); assay: Binding affinity to inactivated state of human NaV1.7 channel assessed as inhibition of current evoked by 6 ms depolarizations to 0 mV from holding potential -70 mV at 3 uM by whole-cell patch clamp assay relative to vehicle-treated control
Chain of Sodium channel protein type 9 subunit alpha (Q15858 whole entry, looked up): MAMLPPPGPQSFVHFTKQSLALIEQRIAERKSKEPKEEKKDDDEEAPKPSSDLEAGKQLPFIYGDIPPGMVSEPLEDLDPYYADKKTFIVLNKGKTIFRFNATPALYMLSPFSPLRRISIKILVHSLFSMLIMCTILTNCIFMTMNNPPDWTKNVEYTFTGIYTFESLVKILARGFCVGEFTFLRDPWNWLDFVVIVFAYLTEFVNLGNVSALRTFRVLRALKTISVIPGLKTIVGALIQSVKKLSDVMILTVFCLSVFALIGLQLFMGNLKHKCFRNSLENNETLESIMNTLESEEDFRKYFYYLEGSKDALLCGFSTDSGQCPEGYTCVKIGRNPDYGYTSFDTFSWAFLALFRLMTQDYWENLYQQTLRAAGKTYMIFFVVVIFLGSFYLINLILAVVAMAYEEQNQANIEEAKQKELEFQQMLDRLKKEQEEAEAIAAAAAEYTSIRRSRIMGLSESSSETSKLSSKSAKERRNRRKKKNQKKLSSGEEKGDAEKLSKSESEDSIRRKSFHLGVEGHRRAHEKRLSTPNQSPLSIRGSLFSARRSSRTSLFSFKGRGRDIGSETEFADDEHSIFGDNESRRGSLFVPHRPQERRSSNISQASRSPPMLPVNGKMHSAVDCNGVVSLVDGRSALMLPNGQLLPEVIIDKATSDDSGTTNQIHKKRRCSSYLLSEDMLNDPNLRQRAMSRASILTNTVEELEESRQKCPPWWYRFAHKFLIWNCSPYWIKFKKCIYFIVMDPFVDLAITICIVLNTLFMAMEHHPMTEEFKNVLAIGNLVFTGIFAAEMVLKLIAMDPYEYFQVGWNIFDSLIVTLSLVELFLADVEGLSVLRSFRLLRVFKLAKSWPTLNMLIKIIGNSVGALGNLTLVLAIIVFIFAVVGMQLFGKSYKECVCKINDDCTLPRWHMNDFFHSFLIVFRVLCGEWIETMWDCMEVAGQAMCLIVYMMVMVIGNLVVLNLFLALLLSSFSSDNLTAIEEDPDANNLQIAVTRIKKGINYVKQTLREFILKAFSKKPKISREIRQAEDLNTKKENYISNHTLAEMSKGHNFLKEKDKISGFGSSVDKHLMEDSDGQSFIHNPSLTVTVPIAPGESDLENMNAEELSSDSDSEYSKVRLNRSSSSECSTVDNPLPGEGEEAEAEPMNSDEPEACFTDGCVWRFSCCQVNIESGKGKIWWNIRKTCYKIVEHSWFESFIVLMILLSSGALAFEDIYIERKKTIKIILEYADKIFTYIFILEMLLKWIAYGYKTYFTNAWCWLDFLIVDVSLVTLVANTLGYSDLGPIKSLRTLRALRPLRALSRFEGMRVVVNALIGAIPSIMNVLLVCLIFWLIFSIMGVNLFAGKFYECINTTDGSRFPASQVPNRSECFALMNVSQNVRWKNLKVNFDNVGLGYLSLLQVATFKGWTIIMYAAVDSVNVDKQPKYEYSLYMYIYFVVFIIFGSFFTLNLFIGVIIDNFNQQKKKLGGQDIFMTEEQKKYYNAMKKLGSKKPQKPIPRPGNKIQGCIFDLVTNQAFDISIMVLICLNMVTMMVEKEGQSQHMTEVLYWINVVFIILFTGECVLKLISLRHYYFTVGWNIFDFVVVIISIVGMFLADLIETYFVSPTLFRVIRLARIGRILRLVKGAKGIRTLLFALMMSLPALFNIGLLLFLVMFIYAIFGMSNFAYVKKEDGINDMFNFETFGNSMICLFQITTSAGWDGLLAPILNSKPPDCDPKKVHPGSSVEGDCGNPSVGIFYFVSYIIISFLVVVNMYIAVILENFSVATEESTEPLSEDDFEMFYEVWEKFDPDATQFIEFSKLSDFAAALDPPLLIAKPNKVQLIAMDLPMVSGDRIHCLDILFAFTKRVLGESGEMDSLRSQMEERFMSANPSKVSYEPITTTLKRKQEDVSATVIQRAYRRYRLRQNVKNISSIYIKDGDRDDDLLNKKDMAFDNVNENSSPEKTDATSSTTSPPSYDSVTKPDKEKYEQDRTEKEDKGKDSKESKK

[5] = biological target: hERG (KCNH2) (Homo sapiens, UniProt Q12809); assay: Displacement of [35S]-MK0499 from human ERG expressed in HEK293 cell membranes at 10 uM after 2 hrs by liquid scintillation counting analysis relative to control; details: membranes of HEK293 cells that express human ERG, probe [35S]-MK0499
Chain of hERG (KCNH2) (Q12809 whole entry): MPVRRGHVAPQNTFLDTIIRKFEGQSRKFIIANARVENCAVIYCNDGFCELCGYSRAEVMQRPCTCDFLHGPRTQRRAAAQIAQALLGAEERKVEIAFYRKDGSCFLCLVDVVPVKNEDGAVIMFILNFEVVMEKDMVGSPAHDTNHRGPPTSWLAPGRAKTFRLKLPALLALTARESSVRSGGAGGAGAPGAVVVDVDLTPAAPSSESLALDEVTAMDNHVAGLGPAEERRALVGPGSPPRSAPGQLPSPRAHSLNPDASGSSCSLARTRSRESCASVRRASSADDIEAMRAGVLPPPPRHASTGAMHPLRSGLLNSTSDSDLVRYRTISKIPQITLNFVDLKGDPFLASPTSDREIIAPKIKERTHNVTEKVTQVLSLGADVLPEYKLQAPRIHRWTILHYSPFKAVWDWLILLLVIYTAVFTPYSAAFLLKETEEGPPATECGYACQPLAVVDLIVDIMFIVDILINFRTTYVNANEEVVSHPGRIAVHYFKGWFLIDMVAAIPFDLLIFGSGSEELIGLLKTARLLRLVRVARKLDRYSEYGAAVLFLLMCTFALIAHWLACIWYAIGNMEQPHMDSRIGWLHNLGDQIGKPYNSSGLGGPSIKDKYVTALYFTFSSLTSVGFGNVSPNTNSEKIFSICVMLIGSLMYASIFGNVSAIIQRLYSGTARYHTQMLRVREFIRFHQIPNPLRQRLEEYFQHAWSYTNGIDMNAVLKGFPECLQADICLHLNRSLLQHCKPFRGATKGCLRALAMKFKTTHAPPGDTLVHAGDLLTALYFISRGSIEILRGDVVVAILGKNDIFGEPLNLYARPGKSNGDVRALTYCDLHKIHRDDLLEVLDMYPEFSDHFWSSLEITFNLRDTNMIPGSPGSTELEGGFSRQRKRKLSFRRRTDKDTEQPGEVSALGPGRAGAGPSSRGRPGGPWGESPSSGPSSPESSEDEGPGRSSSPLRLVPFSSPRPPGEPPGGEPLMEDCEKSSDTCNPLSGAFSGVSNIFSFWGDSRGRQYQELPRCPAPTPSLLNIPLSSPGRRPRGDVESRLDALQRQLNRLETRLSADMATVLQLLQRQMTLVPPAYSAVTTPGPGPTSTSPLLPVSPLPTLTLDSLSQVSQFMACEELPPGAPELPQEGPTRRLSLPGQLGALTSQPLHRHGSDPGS
Method in brief: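 hERG binding assay measuring displacement of 35S-labelled MK-0499, a known hERG blocker.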

[6] = Oral bioavailability in Sprague-Dawley rat at 3 mg/kg; type: ADME, organism-based; details: in vivo
Method in brief: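 Fasted male Sprague–Dawley rats (n = 3 per route) were dosed with 1.5 mg/mL solutions in PEG300/water or DMSO/PEG300/water, either 1.0 mg/kg iv via femoral-vein cannula or 3.0 mg/kg by oral gavage. Blood was sampled at 5 min (iv only), 15 and 30 min, and 1, 2, 4, 6 and 8 h. Plasma levels were measured by LC–MS/MS after acetonitrile protein precipitation.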

SMILES: O=C(N[C@H](Cc1ccccc1F)C(=O)N[C@@H]1CCc2c(F)c(F)cc(F)c2N(C2CC2)C1=O)C1CC1C(F)(F)F (stereo partly specified)
- Activity [1]: 10%
- Activity [2]: < 50%
- Kd [3]: > 10 µM
- inhibition [4]: 48%
- inhibition at 2 h, 10 µM [5]: 26%
- bioavailability [6]: 100%
